Measured values from ChEMBL document CHEMBL1127494, “New hexahydroxybiphenyl derivatives as inhibitors of protein kinase C” (J Med Chem, 1994).
pIC50: −log10 of the molar value. Values joined by “and” are separate entries in the source; they are usually repeats but may differ in a detail not shown here. Equal entries are not always repeated.

How the values were obtained:
Protein kinase C (PKC) [1] = test: Inhibitory activity against protein kinase C of rat brain
Outline: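 PKC purified from rat brain. The read-out was 32P transfer from 30 μM [γ-32P]ATP to histone IIIS (200 μg/mL) in 20 mM Hepes pH 7.5 with phosphatidylserine, 10 mM MgCl2, 100 μM CaCl2 and 47.5 μM EGTA, run 10 min at 30 °C. Reactions were TCA-precipitated, filtered and scintillation-counted. Lipid-independent activity was subtracted, and test levels were 4, 43 and 218 μM.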

Protein kinase C (PKC) [2] = test: Displacement of [3H]PDBU from protein kinase C; type: protein assay, Rattus norvegicus
[3] = Inhibition of c-AMP dependent kinase (PKA) catalytic subunit; design: species or system Bos taurus
[4] = target: Protein kinase C alpha type (Homo sapiens, UniProt P17252); test: Inhibition of protein kinase C alpha
[5] = target: Protein kinase C gamma type (Homo sapiens, UniProt P05129); test: Inhibition of protein kinase C gamma
Outline: (§1)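 Recombinant human enzyme expressed by baculovirus in SF9 cells, then partially purified by homogenizing the pellet in Tris pH 8 detergent buffer, spinning, and running a DEAE column with a 0–500 mM NaCl gradient, with the peak pooled. The reaction was [γ-32P]ATP (30 μM) incorporation into histone IIIS (200 μg/mL) with phosphatidylserine, Ca2+/EGTA and Mg2+ in Hepes pH 7.5, run 10 min at 30 °C. It was stopped with TCA and counted on filters. No-lipid background was subtracted, and compounds were tested at 4, 43 and 218 μM.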

[6] = target: Protein kinase C delta type (Homo sapiens, UniProt Q05655); test: Inhibition of protein kinase C delta; outline: as §1
Protein kinase C delta type, sequence (Q05655 whole entry): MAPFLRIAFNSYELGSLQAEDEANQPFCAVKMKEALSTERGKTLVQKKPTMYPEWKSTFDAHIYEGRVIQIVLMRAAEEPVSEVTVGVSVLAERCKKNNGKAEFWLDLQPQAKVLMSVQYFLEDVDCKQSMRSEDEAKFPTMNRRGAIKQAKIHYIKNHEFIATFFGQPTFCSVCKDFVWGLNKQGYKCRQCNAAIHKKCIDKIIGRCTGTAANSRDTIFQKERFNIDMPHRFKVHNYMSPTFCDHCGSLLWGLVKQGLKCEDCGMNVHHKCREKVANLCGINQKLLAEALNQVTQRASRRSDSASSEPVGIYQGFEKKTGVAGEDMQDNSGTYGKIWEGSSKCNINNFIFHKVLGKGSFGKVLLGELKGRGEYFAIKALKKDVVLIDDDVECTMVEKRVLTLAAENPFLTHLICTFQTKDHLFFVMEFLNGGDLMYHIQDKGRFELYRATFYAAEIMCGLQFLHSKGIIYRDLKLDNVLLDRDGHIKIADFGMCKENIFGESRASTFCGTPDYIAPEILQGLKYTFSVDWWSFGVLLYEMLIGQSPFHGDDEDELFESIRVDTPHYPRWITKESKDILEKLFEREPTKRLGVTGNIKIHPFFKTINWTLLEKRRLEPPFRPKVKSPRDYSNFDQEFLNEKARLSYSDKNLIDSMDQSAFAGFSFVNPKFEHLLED

Row | SMILES | IC50 (Protein kinase C (PKC) [1]) | IC50 (Protein kinase C (PKC) [2]) [µM] | pIC50 [3] | further results
1 | COc1c(OCc2ccccc2)c(OCc2ccccc2)cc(CO)c1-c1c(CO)cc(OCc2ccccc2)c(OCc2ccccc2)c1OC | > 218 µM |  |  | 
2 | COC(=O)c1cc(OCc2ccccc2)c(OCc2ccccc2)c(OCc2ccccc2)c1-c1c(C(=O)OC)cc(OCc2ccccc2)c(OCc2ccccc2)c1OCc1ccccc1 | 180 µM and 131 µM and > 218 µM |  |  | 
3 | c1ccc(COc2cc3c(c(OCc4ccccc4)c2OCc2ccccc2)-c2c(cc(OCc4ccccc4)c(OCc4ccccc4)c2OCc2ccccc2)C[N+]2(C3)Cc3cc(OCc4ccccc4)c(OCc4ccccc4)c(OCc4ccccc4)c3-c3c(cc(OCc4ccccc4)c(OCc4ccccc4)c3OCc3ccccc3)C2)cc1 | 131 µM |  |  | 
4 | O=C(O[C@@H]1OC2COC(=O)c3cc(O)c(O)c(O)c3-c3c(cc(O)c(O)c3O)C(=O)OC2C2OC(=O)c3cc(O)c(O)c(O)c3-c3c(cc(O)c(O)c3O)C(=O)OC21)c1cc(O)c(O)c(O)c1 (stereo not given in full) | 3 µM | < 50 | < 3.66 | 
5 | COc1c(OCc2ccccc2)c(OCc2ccccc2)cc2c1-c1c(cc(OCc3ccccc3)c(OCc3ccccc3)c1OC)C[N+]1(C2)Cc2cc(OCc3ccccc3)c(OCc3ccccc3)c(OC)c2-c2c(cc(OCc3ccccc3)c(OCc3ccccc3)c2OC)C1 | 87 µM | > 272 | 4.82 | 
6 | O=Cc1cc(OCc2ccccc2)c(OCc2ccccc2)c(OCc2ccccc2)c1-c1c(C=O)cc(OCc2ccccc2)c(OCc2ccccc2)c1OCc1ccccc1 | 131 µM |  |  | 
7 | CCOC(=O)c1cc(O)c(O)c(O)c1-c1c(C(=O)OCC)cc(O)c(O)c1O | > 218 µM |  |  | 
8 | COC(=O)c1cc(O)c(O)c(O)c1-c1c(C(=O)OC)cc(O)c(O)c1O | > 218 µM |  |  | 
9 | O=C(O[C@@H]1O[C@@H]2COC(=O)c3cc(O)c(O)c(O)c3-c3c(cc(O)c(O)c3O)C(=O)O[C@H]([C@H]1OC(=O)c1cc(O)c(O)c(O)c1)[C@@H]2OC(=O)c1cc(O)c(O)c(O)c1)c1cc(O)c(O)c(O)c1 [PUNICAFOLIN] | 4 µM | < 50 | < 3.66 | 
10 | O=C1OCC2O[C@@H](O)C3OC(=O)c4cc(O)c(O)c(O)c4-c4c(cc(O)c(O)c4O)C(=O)OC3C2OC(=O)c2cc(O)c(O)c(O)c2-c2c1cc(O)c(O)c2O (stereo not given in full) | 4 µM | < 50 | < 3.66 | 
11 | OCc1cc(OCc2ccccc2)c(OCc2ccccc2)c(OCc2ccccc2)c1-c1c(CO)cc(OCc2ccccc2)c(OCc2ccccc2)c1OCc1ccccc1 | 70 µM and 55 µM and 88 µM | > 272 | 4.68 | 
12 | O=C(O[C@@H]1O[C@@H]2COC(=O)c3cc(O)c(O)c(O)c3-c3c(cc(O)c(O)c3O)C(=O)O[C@H]([C@H]1O)[C@@H]2O)c1cc(O)c(O)c(O)c1 [CORILAGIN] | 20 µM |  |  | 
13 | CCOC(=O)c1cc(OCc2ccccc2)c(OCc2ccccc2)c(OCc2ccccc2)c1-c1c(C(=O)OCC)cc(OCc2ccccc2)c(OCc2ccccc2)c1OCc1ccccc1 | 50 µM and 96 µM and 75 µM | > 272 | 4.72 | 
14 | OCc1cc(OCc2ccccc2)c(OCc2ccccc2)c(O)c1-c1c(CO)cc(OCc2ccccc2)c(OCc2ccccc2)c1O | > 218 µM |  |  | 
15 | CCCCCCCCCCCCC/C=C/[C@@H](O)[C@@H](N)CO [SPHINGOSINE] | 40 µM | 23 |  | 
16 | COCc1cc(O)c(O)c(O)c1-c1c(COC)cc(O)c(O)c1O | 98 µM |  | < 3.66 | pIC50 [4]: 4.37; pIC50 [5]: 4.30
17 | BrCc1cc(OCc2ccccc2)c(OCc2ccccc2)c(OCc2ccccc2)c1-c1c(CBr)cc(OCc2ccccc2)c(OCc2ccccc2)c1OCc1ccccc1 | 103 µM |  |  | 

Now from value to compound, other results behind:

Row | IC50 (Protein kinase C (PKC) [1]) | IC50 (Protein kinase C (PKC) [2]) [µM] | pIC50 [3] | SMILES | further results
18 | > 218 µM |  |  | COc1cc2c(c(OC)c1OC)-c1c(cc(OC)c(OC)c1OC)COC2 | 
19 | 180 µM |  |  | c1ccc(COc2cc3c(c(OCc4ccccc4)c2OCc2ccccc2)-c2c(cc(OCc4ccccc4)c(OCc4ccccc4)c2OCc2ccccc2)COC3)cc1 | 
20 | > 218 µM |  |  | COc1c(OCc2ccccc2)c(OCc2ccccc2)cc(CBr)c1-c1c(CBr)cc(OCc2ccccc2)c(OCc2ccccc2)c1OC | 
21 | 97 µM |  |  | COC(=O)c1cc(OCc2ccccc2)c(OCc2ccccc2)c(OC)c1-c1c(C(=O)OC)cc(OCc2ccccc2)c(OCc2ccccc2)c1OC | 
22 | 32 µM and 28 µM and 43 µM | 54 | 4.51 and 4.54 and < 3.66 | Oc1cc2c(c(O)c1O)-c1c(cc(O)c(O)c1O)COC2 | pIC50 [4]: 4.43; pIC50 [5]: 4.47 and 4.52; pIC50 [6]: 4.38 and 4.36
23 | 94 µM |  |  | CCOC(=O)c1cc(OCc2ccccc2)c(OCc2ccccc2)c(OC)c1-c1c(C(=O)OCC)cc(OCc2ccccc2)c(OCc2ccccc2)c1OC | 
24 | > 218 µM |  |  | COc1c(OCc2ccccc2)c(OCc2ccccc2)cc(C=O)c1-c1c(C=O)cc(OCc2ccccc2)c(OCc2ccccc2)c1OC | 
